Reference: ChEMBL document CHEMBL4828740, “Discovery of Quinoxaline-Based P1-P3 Macrocyclic NS3/4A Protease Inhibitors with Potent Activity against Drug-Resistant Hepatitis C Virus Variants” (J Med Chem, 2021)

What was measured:
Hepatitis C virus [1] = assay: Antiviral activity against HCV genotype 1b infected in human Huh7 cells incubated for 96 hrs by luciferase assay; type: functional, organism-based, Hepacivirus hominis; conditions: Huh-7, 96 h
Summary of the method: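 Con1 (GT-1b) luciferase reporter replicon carrying the H77 (GT-1a) NS3 protease region, either WT or with A156T or D168A introduced by megaprimer mutagenesis. Cured Huh7 cells grown in DMEM with 10% heat-inactivated FBS and 0.1 mM non-essential amino acids. Cells electroporated with replicon RNA and kept with serially diluted inhibitor.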

[2] = biological target: T1, Hepatitis C virus serine protease, NS3/NS4A (Hepatitis C virus, UniProt A3EZI9+D2K2A8); assay: Inhibition of HCV GT-1a NS3/4a protease using Ac-DE-D(Edans)-EE-Abu-c-[COO]-AS-K(Dabcy1)-NH2 preincubated for 1 hr followed by substrate addition; type: protein complex, Hepatitis C virus subtype 1a
Hepatitis C virus [3] = assay: Antiviral activity against HCV genotype 1b harboring A156T mutant infected in human Huh7 cells incubated for 96 hrs by luciferase assay; type: functional, organism-based, Hepacivirus hominis; conditions: subtype 1b, Huh-7, 96 h
Summary of the method: (§1)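 Con1 (GT-1b) luciferase reporter replicon carrying the H77 (GT-1a) NS3 protease region, with the mutation introduced by megaprimer site-directed mutagenesis. Cured Huh7 cells were grown in DMEM with 10% heat-inactivated FBS and 0.1 mM non-essential amino acids, electroporated with replicon RNA transcripts, and kept with serially diluted inhibitor. EC50 was taken directly from the inhibition curves.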

Hepatitis C virus [4] = assay: Antiviral activity against HCV genotype 1b harboring D168A mutant infected in human Huh7 cells incubated for 96 hrs by luciferase assay; type: functional, organism-based, Hepacivirus hominis; conditions: subtype 1b, Huh-7, 96 h; summary of the method: as §1
[5] = biological target: T1, Hepatitis C virus serine protease, NS3/NS4A; assay: Inhibition of HCV GT-3a NS3/4a protease using Ac-DE-D(Edans)-EE-Abu-c-[COO]-AS-K(Dabcy1)-NH2 preincubated for 1 hr followed by substrate addition; type: protein-complex assay, Hepatitis C virus subtype 3a

Structure (SMILES) | EC50 (Hepatitis C virus [1]) [nM] | Ki [2] [nM] | EC50 (Hepatitis C virus [3]) [nM] | EC50 (Hepatitis C virus [4]) [nM] | Ki [5] [nM]
CCC1(OC(=O)N[C@H]2CCCCC/C=C/[C@@H]3C[C@@]3(C(=O)NS(=O)(=O)C3(C)CC3)NC(=O)[C@@H]3C[C@@H](Oc4nc5cc(OC)ccc5nc4C)CN3C2=O)CCCC1 | 1.6 | 1.3 | 8.3 | 4.7 | –
COc1ccc2nc(O[C@@H]3C[C@H]4C(=O)N[C@]5(C(=O)NS(=O)(=O)C6(C)CC6)C[C@H]5/C=C/CCCCC[C@H](NC(=O)OCC5(C)CC5)C(=O)N4C3)c(C(F)(F)F)nc2c1 | 5.7 | 2.9 | 41 | 8.3 | –
COc1ccc2nc(C)c(O[C@@H]3C[C@H]4C(=O)N[C@]5(C(=O)NS(=O)(=O)C6(C)CC6)C[C@H]5/C=C/CCCCC[C@H](NC(=O)OC5(C)CC5)C(=O)N4C3)nc2c1 | 0.3 | 4.4 | 12 | 3.5 | –
COc1ccc2nc(C)c(O[C@@H]3C[C@H]4C(=O)N[C@]5(C(=O)NS(=O)(=O)C6(C)CC6)C[C@H]5/C=C/CCCCC[C@H](NC(=O)O[C@H](C)C(C)C)C(=O)N4C3)nc2c1 | 0.3 | 1.5 | 7.7 | 1.9 | –
COc1ccc2nc(O[C@@H]3C[C@H]4C(=O)N[C@]5(C(=O)NS(=O)(=O)C6(C)CC6)C[C@H]5/C=C/CCCCC[C@H](NC(=O)OC5C[C@@H]6C[C@@H]6C5)C(=O)N4C3)c(C(F)(F)F)nc2c1 (stereo not given in full) | – | 0.2 | 70 | 2.1 | 170
COc1ccc2nc(O[C@@H]3C[C@H]4C(=O)N[C@]5(C(=O)NS(=O)(=O)C6(C)CC6)C[C@H]5/C=C/CCCCC[C@H](NC(=O)OC5(C)CC5)C(=O)N4C3)c(C(F)(F)F)nc2c1 | 5.8 | 11 | 99 | 14 | –
COc1ccc2nc(C)c(O[C@@H]3C[C@H]4C(=O)N[C@]5(C(=O)NS(=O)(=O)C6(C)CC6)C[C@H]5/C=C/CCCCC[C@H](NC(=O)OC5CC(F)(F)C5)C(=O)N4C3)nc2c1 | 0.6 | 0.6 | 5.3 | 4.1 | –
COc1ccc2nc(C)c(O[C@@H]3C[C@H]4C(=O)N[C@]5(C(=O)NS(=O)(=O)C6(C)CC6)C[C@H]5/C=C/CCCCC[C@H](NC(=O)OC5(C)CCCC5)C(=O)N4C3)nc2c1 | 3.7 | 1.8 | 49 | 4.7 | 150
COc1ccc2nc(O[C@@H]3C[C@H]4C(=O)N[C@]5(C(=O)NS(=O)(=O)C6(C)CC6)C[C@H]5/C=C/CCCCC[C@H](NC(=O)O[C@H](C)C5CC5)C(=O)N4C3)c(C(F)(F)F)nc2c1 | 2.6 | 12 | 44 | 19 | –
COc1ccc2nc(O[C@@H]3C[C@H]4C(=O)N[C@]5(C(=O)NS(=O)(=O)C6(C)CC6)C[C@H]5/C=C/CCCCC[C@H](NC(=O)OCC(C)(C)C)C(=O)N4C3)c(C(F)(F)F)nc2c1 | 4.9 | 2.9 | 158 | 14 | –
COc1ccc2nc(C)c(O[C@@H]3C[C@H]4C(=O)N[C@]5(C(=O)NS(=O)(=O)C6(C)CC6)C[C@H]5/C=C/CCCCC[C@H](NC(=O)OC(C)C)C(=O)N4C3)nc2c1 | – | 2.1 | – | – | –
COc1ccc2nc(C)c(O[C@@H]3C[C@H]4C(=O)N[C@]5(C(=O)NS(=O)(=O)C6(C)CC6)C[C@H]5/C=C/CCCCC[C@H](NC(=O)OC5CCCC5)C(=O)N4C3)nc2c1 | 0.1 | 1.1 | – | 1.9 | 120
COc1ccc2nc(C)c(O[C@@H]3C[C@H]4C(=O)N[C@]5(C(=O)NS(=O)(=O)C6(C)CC6)C[C@H]5/C=C/CCCCC[C@H](NC(=O)OC5CCCCC5)C(=O)N4C3)nc2c1 | 0.2 | 0.9 | 6.8 | 3 | 145
COc1ccc2nc(C)c(O[C@@H]3C[C@H]4C(=O)N[C@]5(C(=O)NS(=O)(=O)C6(C)CC6)C[C@H]5/C=C/CCCCC[C@H](NC(=O)OC5(C)CCC5)C(=O)N4C3)nc2c1 | 0.5 | 1.4 | 4.2 | 3.4 | –
COc1ccc2nc(C)c(O[C@@H]3C[C@H]4C(=O)N[C@]5(C(=O)NS(=O)(=O)C6(C)CC6)C[C@H]5/C=C/CCCCC[C@H](NC(=O)O[C@@H](C)C(F)(F)F)C(=O)N4C3)nc2c1 | 0.8 | 0.7 | 8.1 | – | –
COc1ccc2nc(C)c(O[C@@H]3C[C@H]4C(=O)N[C@]5(C(=O)NS(=O)(=O)C6(C)CC6)C[C@H]5/C=C/CCCCC[C@H](NC(=O)O[C@@H](C)C(C)C)C(=O)N4C3)nc2c1 | 0.6 | 1.9 | 7 | 3.6 | –
COc1ccc2nc(O[C@@H]3C[C@H]4C(=O)N[C@]5(C(=O)NS(=O)(=O)C6(C)CC6)C[C@H]5/C=C/CCCCC[C@H](NC(=O)O[C@@H]5CCC[C@H]5F)C(=O)N4C3)c(C(F)(F)F)nc2c1 | 0.2 | 8 | 35 | 2.3 | –
COc1ccc2nc(C)c(O[C@@H]3C[C@H]4C(=O)N[C@]5(C(=O)NS(=O)(=O)C6(C)CC6)C[C@H]5/C=C/CCCCC[C@H](NC(=O)O[C@@H](C)C5CC5)C(=O)N4C3)nc2c1 | 5.3 | 1.8 | 128 | 10 | –
COc1ccc2nc(O[C@@H]3C[C@H]4C(=O)N[C@]5(C(=O)NS(=O)(=O)C6(C)CC6)C[C@H]5/C=C/CCCCC[C@H](NC(=O)OCC5(C(F)(F)F)CC5)C(=O)N4C3)c(C(F)(F)F)nc2c1 | 1.2 | 3.5 | 43 | 4.6 | –
CCc1nc2ccc(OC)cc2nc1O[C@@H]1C[C@H]2C(=O)N[C@]3(C(=O)NS(=O)(=O)C4CC4)C[C@H]3/C=C/CCCCC[C@H](NC(=O)OC(C)(C)C)C(=O)N2C1 | – | – | – | 6.3 | –
COc1ccc2nc(C)c(O[C@@H]3C[C@H]4C(=O)N[C@]5(C(=O)NS(=O)(=O)C6(C)CC6)C[C@H]5/C=C/CCCCC[C@H](NC(=O)OCC5(C)CC5(F)F)C(=O)N4C3)nc2c1 (stereo not given in full) | 0.3 | 3.1 | 8.3 | 2.1 | 100
COc1ccc2nc(C)c(O[C@@H]3C[C@H]4C(=O)N[C@]5(C(=O)NS(=O)(=O)C6(C)CC6)C[C@H]5/C=C/CCCCC[C@H](NC(=O)OCC5(C)CC5)C(=O)N4C3)nc2c1 | 0.8 | 0.7 | 8.5 | 3.8 | –
COc1ccc2nc(O[C@@H]3C[C@H]4C(=O)N[C@]5(C(=O)NS(=O)(=O)C6(C)CC6)C[C@H]5/C=C/CCCCC[C@H](NC(=O)OC5CC(F)(F)C5)C(=O)N4C3)c(C(F)(F)F)nc2c1 | 3.2 | 11 | 35 | 6.9 | –
COc1ccc2nc(O[C@@H]3C[C@H]4C(=O)N[C@]5(C(=O)NS(=O)(=O)C6(C)CC6)C[C@H]5/C=C/CCCCC[C@H](NC(=O)OCC(C)C)C(=O)N4C3)c(C(F)(F)F)nc2c1 | 4.8 | 4 | 91 | 15 | –
COc1ccc2nc(O[C@@H]3C[C@H]4C(=O)N[C@]5(C(=O)NS(=O)(=O)C6(C)CC6)C[C@H]5/C=C/CCCCC[C@H](NC(=O)O[C@H](C)C(C)C)C(=O)N4C3)c(C(F)(F)F)nc2c1 | 2.1 | 3 | 45 | 6.3 | –
COc1ccc2nc(C)c(O[C@@H]3C[C@H]4C(=O)N[C@]5(C(=O)NS(=O)(=O)C6(C)CC6)C[C@H]5/C=C/CCCCC[C@H](NC(=O)O[C@H](C)C5CC5)C(=O)N4C3)nc2c1 | 0.3 | 1.5 | 11 | 3.7 | –
COc1ccc2nc(C)c(O[C@@H]3C[C@H]4C(=O)N[C@]5(C(=O)NS(=O)(=O)C6(C)CC6)C[C@H]5/C=C/CCCCC[C@H](NC(=O)OC5CCC5)C(=O)N4C3)nc2c1 | 0.1 | 0.3 | 3.4 | 2.7 | 110
